Data reported in ChEMBL document CHEMBL5678817, “FTBMT, a Novel and Selective GPR52 Agonist, Demonstrates Antipsychotic-Like and Procognitive Effects in Rodents, Revealing a Potential Therapeutic Agent for Schizophrenia” (J Pharmacol Exp Ther, 2017).
The source made the active and inactive calls. The rule behind the calls is not given here.

Key:
[1] = biological target: Neuromedin-K receptor (Homo sapiens) (UniProt P29371); experiment: Inhibition of Tachykinin NK3 receptor (unknown origin) at 10 uM relative to control
How it was run: (§1)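 Binding and enzyme panel run by an outside contractor against receptors, ion channels and enzymes. Each assay used a single 10 μM test concentration, and results are expressed as percent inhibition. A negative value means stimulation of receptor activity or activation of enzyme activity.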

[2] = biological target: Carbonic anhydrase 2 (Homo sapiens) (UniProt P00918); experiment: Inhibition of Carbonic anhydrase II (unknown origin) at 10 uM relative to control
How it was run: (§2)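 Single-point screen at 10 μM across receptor, ion channel and enzyme binding or activity assays. Expressed as percent inhibition versus control; negative values denote stimulation.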

[3] = biological target: Androgen receptor (Homo sapiens) (UniProt P10275); experiment: Inhibition of Androgen receptor (unknown origin) at 10 uM relative to control; how it was run: as §2
Chain of Androgen receptor (Homo sapiens) (P10275 whole entry): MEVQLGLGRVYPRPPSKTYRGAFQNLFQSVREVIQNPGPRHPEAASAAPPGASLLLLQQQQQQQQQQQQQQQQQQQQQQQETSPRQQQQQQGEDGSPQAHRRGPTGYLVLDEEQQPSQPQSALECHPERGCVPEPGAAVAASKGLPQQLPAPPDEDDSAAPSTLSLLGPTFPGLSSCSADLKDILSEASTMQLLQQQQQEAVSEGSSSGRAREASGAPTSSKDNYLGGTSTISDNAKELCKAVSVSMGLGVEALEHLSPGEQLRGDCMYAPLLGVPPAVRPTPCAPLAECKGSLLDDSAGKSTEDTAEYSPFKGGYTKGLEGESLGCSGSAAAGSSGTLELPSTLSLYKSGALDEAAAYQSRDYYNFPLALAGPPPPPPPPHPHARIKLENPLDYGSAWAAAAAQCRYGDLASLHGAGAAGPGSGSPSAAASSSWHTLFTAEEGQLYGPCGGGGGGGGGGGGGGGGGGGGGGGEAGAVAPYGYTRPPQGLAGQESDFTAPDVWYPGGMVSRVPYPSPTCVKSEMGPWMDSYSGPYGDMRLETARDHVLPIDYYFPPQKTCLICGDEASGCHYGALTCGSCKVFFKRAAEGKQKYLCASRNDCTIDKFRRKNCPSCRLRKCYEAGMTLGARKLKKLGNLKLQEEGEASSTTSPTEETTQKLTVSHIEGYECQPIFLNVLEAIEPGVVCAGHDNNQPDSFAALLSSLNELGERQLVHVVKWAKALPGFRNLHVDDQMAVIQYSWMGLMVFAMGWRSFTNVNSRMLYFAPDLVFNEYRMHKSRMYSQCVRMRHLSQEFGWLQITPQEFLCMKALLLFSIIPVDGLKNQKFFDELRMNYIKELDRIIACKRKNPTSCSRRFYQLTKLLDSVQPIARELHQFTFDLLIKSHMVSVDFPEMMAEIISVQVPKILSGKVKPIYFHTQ

[4] = tested on: Mus musculus; experiment: Pro-cognitive activity in C57BL/6N mouse assessed as increase in Arc gene expression in hippocampus at 3 to 30 mg/kg, po […]; assay type: functional, organism-based; conditions: dose 3-30 mg/kg
[5] = species: Homo sapiens; experiment: Inhibition of Calcium channel N-type (unknown origin) at 10 uM relative to control; how it was run: as §2
[6] = biological target: Muscarinic acetylcholine receptor M1 (Homo sapiens) (UniProt P11229); experiment: Inhibition of Muscarinic M1 receptor (unknown origin) at 10 uM relative to control
How it was run: (§3)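 Part of a 98-target external biochemical selectivity panel that used radioligand/receptor binding-type assays. Compound tested once at 10 µM. Results are reported as % inhibition versus control; negative values mean stimulation of receptor activity.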

[7] = species: Homo sapiens; experiment: Inhibition of Glutamate kainate receptor (unknown origin) at 10 uM relative to control; how it was run: as §3
[8] = biological target: cAMP-dependent protein kinase (PKA) (Homo sapiens) (UniProt P22694+P17612+P22612); experiment: Inhibition of Protein kinase A (unknown origin) at 10 uM relative to control; assay type: protein assay
How it was run: (§4)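 Enzyme activity assays from the same 98-target biochemical panel. Single test concentration of 10 µM. Read-out is % inhibition of enzyme activity relative to control; negative percentages indicate activation of the enzyme.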

[9] = biological target: Glutamate [NMDA] receptor (Homo sapiens) (UniProt Q05586+Q12879+Q13224+O15399+O60391+Q14957+Q8TCU5); experiment: Inhibition of Glutamate NMDA receptor (unknown origin) at 10 uM in presence of glycine relative to control; assay type: protein-complex assay; how it was run: as §3
[10] = biological target: MAO-A (amine oxidase [flavin-containing] A) (Homo sapiens, UniProt P21397); experiment: Inhibition of MAO-A (unknown origin) at 10 uM relative to control; how it was run: as §4
Chain of MAO-A (amine oxidase [flavin-containing] A) (P21397 whole entry): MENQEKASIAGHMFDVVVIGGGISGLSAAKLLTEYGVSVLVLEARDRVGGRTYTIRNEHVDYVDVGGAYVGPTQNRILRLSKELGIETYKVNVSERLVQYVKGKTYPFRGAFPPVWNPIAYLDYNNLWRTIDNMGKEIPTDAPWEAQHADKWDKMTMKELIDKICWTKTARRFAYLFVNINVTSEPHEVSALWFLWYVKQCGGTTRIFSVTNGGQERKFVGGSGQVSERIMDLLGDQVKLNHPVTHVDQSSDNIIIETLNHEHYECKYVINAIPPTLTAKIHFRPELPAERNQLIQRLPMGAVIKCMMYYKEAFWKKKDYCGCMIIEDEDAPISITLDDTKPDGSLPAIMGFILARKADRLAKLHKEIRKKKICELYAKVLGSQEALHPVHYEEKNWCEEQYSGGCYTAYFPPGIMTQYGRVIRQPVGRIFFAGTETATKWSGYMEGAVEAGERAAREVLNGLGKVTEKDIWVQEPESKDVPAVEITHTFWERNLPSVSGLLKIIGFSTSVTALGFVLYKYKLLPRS

[11] = biological target: D(4) dopamine receptor (Homo sapiens) (UniProt P21917); experiment: Inhibition of Dopamine D4 receptor (unknown origin) at 10 uM relative to control; how it was run: as §3
Chain of D(4) dopamine receptor (Homo sapiens) (P21917 whole entry): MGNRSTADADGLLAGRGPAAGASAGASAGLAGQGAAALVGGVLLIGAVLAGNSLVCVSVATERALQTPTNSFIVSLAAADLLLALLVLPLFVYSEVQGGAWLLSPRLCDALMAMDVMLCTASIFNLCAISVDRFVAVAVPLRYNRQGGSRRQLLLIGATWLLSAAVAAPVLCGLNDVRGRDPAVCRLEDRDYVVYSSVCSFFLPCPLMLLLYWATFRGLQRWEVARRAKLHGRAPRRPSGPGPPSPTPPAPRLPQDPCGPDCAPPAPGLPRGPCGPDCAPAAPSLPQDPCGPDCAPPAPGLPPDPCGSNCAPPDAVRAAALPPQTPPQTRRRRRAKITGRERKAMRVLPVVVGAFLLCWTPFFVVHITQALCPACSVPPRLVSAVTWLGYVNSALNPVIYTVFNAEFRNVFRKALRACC

[12] = biological target: T1, G protein-coupled receptor 52 (Rattus norvegicus) (UniProt A0A8I5ZQK1); experiment: Agonist activity at GPR52 in rat Striatal neuron assessed as increase in c-fos mRNA expression by RT-PCR analysis; assay type: cell-based; conditions: filed as agonist
T1 sequence (A0A8I5ZQK1 as listed by the source): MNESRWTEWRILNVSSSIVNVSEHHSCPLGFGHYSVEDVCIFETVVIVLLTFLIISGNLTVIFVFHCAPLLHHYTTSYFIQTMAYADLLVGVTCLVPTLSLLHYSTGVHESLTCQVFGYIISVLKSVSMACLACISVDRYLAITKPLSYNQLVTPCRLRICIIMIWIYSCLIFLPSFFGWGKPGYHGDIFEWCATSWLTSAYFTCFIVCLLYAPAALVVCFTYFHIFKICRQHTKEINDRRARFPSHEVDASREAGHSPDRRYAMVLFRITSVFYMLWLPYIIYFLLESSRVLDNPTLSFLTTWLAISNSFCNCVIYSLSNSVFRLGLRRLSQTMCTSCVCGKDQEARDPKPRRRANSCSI
How it was run: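 Rat primary striatal neurons (E18–19), used at DIV 13–16. Treated in HBSS with 5 mM HEPES pH 7.5 and 0.5% fatty-acid-free BSA for 15 or 60 min at 37 °C. Cells were homogenized in RLT buffer and IEG mRNA was quantified by qPCR using absolute or ΔΔCt relative quantification.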

[13] = biological target: Cannabinoid receptor 1 (Homo sapiens) (UniProt P21554); experiment: Inhibition of CB1 receptor (unknown origin) at 10 uM relative to control; how it was run: as §2
[14] = species: Homo sapiens; experiment: Inhibition of dopamine receptor (unknown origin) at 10 uM relative to control; how it was run: as §1
[15] = species: Homo sapiens; experiment: Inhibition of NA+/K+ ATPase (unknown origin) at 10 uM relative to control; how it was run: as §4
[16] = biological target: Phosphodiesterase 3 (Homo sapiens) (UniProt Q14432+Q13370); experiment: Inhibition of PDE3 (unknown origin) at 10 uM relative to control; assay type: protein assay; how it was run: as §4
[17] = biological target: Beta-1 adrenergic receptor (Homo sapiens) (UniProt P08588); experiment: Inhibition of Adrenergic beta1 receptor (unknown origin) at 10 uM relative to control; how it was run: as §2
Chain of Beta-1 adrenergic receptor (Homo sapiens) (P08588 whole entry, looked up): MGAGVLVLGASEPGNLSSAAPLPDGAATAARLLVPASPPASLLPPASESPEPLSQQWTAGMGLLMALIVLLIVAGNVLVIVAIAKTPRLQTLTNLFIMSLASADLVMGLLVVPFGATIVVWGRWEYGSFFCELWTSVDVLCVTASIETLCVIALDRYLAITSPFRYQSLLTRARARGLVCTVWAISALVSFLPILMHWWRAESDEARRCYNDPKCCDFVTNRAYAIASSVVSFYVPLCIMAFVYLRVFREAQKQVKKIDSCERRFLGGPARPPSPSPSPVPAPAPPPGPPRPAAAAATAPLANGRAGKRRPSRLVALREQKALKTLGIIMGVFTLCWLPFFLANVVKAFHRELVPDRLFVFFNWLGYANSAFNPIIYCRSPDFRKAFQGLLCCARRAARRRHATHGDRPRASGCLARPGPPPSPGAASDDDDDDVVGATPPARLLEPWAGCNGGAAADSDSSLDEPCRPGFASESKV

[18] = tested on: Mus musculus; experiment: Antipsychotic activity in wild type mouse assessed as increase in phosphorylated CREB level in striatum at 30 mg/kg, po incubated for 60 mins by ELISA analysis; assay type: functional, organism-based
[19] = biological target: Nitric oxide synthase, inducible (Homo sapiens) (UniProt P35228); experiment: Inhibition of iNOS (unknown origin) at 10 uM relative to control; how it was run: as §1
[20] = tested on: Mus musculus; experiment: Pro-cognitive activity in C57BL/6N mouse assessed as increase in c-fos gene expression in hippocampus at 3 to 30 mg/kg, po measured after 2 hrs […]; assay type: functional, organism-based; conditions: dose 3-30 mg/kg
[21] = species: Homo sapiens; experiment: Inhibition of Glutamate receptor (unknown origin) at 10 uM relative to control; how it was run: as §3
[22] = tested on: Rattus norvegicus; experiment: Pro-cognitive activity in Long-Evans rat assessed as discrimination index at 3 to 10 mg/kg, po measured after 3 mins by NORT test; assay type: functional, organism-based; conditions: dose 3-10 mg/kg
How it was run: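 Male Long-Evans rats (7 weeks) were habituated to a 40 × 40 × 50 cm box for 10 min. The acquisition trial was 3 min with two identical objects. Oral dosing at 3 or 10 mg/kg followed immediately after acquisition. The 3-min retention trial, with one familiar and one novel object, ran 48 h later. Exploration was hand-scored by a blinded scorer, and NDI = novel/total × 100. n = 10.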

[23] = biological target: Type-2 angiotensin II receptor (Homo sapiens) (UniProt P50052); experiment: Inhibition of AT2 receptor (unknown origin) at 10 uM relative to control; how it was run: as §2
Chain of Type-2 angiotensin II receptor (Homo sapiens) (P50052 whole entry): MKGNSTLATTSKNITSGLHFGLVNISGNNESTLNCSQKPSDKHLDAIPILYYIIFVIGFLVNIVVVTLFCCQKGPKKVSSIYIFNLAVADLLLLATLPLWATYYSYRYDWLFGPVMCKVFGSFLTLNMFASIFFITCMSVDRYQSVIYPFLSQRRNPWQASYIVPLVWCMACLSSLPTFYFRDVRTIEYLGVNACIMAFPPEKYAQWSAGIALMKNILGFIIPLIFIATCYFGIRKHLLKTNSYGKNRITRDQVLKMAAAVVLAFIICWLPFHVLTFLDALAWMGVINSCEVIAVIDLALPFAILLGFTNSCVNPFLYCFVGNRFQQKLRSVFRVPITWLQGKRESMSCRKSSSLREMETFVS

[24] = biological target: T1, G protein-coupled receptor 52 (Rattus norvegicus); experiment: Agonist activity at GPR52 in rat Striatal neuron assessed as increase in NMDA-stimulated GABA release […] followed by NMDA-stimulation and measured after 20 mins by scintillation counter analysis; assay type: cell-based; conditions: filed as agonist, time 60.0 min
[25] = biological target: Alpha-1A adrenergic receptor (Homo sapiens) (UniProt P35348); experiment: Inhibition of Adrenergic alpha1 receptor (unknown origin) at 10 uM relative to control; how it was run: as §2
Chain of Alpha-1A adrenergic receptor (Homo sapiens) (P35348 whole entry): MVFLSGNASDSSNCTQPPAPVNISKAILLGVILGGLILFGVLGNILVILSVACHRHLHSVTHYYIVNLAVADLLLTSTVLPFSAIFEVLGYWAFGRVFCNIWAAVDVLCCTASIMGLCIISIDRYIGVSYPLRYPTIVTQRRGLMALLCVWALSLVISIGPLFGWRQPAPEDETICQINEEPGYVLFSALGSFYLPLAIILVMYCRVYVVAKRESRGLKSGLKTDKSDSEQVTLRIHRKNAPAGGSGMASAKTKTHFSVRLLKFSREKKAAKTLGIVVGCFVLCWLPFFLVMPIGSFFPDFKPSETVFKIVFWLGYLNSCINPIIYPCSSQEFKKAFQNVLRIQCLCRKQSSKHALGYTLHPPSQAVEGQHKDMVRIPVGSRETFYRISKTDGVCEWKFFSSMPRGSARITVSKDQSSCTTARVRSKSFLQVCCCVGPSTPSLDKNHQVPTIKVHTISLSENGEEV

[26] = tested on: Mus musculus; experiment: Antipsychotic activity in methamphetamine-induced hyperactivity in ICR mouse assessed as minimum effective dose administered orally; assay type: functional; conditions: route po, read-out: MED
[27] = biological target: D(1A) dopamine receptor (Homo sapiens) (UniProt P21728); experiment: Inhibition of Dopamine D1 receptor (unknown origin) at 10 uM relative to control; how it was run: as §2
Chain of D(1A) dopamine receptor (Homo sapiens) (P21728 whole entry): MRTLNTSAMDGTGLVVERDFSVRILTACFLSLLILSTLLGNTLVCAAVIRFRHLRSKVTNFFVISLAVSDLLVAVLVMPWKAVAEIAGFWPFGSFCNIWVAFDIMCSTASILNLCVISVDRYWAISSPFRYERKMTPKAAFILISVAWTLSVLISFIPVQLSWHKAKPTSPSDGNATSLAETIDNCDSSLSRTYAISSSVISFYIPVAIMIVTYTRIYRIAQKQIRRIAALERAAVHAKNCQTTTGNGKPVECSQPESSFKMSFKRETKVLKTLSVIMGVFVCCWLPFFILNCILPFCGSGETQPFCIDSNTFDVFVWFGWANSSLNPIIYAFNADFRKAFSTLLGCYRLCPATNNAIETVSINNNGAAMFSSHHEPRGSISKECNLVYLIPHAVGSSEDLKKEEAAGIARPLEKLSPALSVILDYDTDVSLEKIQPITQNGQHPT

[28] = biological target: Polyunsaturated fatty acid 5-lipoxygenase (Homo sapiens) (UniProt P09917); experiment: Inhibition of […] (unknown origin) at 10 uM relative to control; how it was run: as §4
[29] = biological target: Adenosine receptor A2a (Homo sapiens) (UniProt P29274); experiment: Inhibition of Adenosine A2A receptor (unknown origin) at 10 uM relative to control; how it was run: as §2
Chain of Adenosine receptor A2a (Homo sapiens) (P29274 whole entry): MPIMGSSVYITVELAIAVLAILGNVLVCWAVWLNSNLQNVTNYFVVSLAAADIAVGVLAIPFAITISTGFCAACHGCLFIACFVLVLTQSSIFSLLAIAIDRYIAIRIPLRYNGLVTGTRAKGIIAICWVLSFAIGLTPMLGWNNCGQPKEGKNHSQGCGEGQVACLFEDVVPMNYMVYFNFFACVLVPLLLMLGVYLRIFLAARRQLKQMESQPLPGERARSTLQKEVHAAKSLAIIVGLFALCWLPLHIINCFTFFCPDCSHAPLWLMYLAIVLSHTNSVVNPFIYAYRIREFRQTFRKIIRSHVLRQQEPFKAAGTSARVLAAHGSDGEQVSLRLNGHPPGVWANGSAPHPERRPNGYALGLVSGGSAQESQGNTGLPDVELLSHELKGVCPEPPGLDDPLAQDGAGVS

[30] = species: Homo sapiens; experiment: Inhibition of Nicotinic acetylcholine receptor (unknown origin) at 10 uM relative to control; how it was run: as §3
[31] = biological target: G-protein coupled receptor 52 (Homo sapiens, UniProt Q9Y2T5); experiment: Agonist activity at human GPR52 expressed in CHO cells assessed as increase in intracellular cAMP level incubated for 30 mins by Alphascreen assay; assay type: functional, cell-based
Chain of G-protein coupled receptor 52 (Q9Y2T5 whole entry): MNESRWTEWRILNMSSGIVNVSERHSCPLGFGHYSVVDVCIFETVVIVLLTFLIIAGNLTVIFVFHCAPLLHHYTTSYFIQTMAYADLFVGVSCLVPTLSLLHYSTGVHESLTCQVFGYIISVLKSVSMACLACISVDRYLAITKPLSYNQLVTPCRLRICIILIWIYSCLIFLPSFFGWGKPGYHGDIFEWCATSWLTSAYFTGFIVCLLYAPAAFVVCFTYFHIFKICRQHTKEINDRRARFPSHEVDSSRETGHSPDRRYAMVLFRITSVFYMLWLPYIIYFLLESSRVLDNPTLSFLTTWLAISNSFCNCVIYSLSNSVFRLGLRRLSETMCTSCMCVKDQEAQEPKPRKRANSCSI
How it was run: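 CHO cells stably expressing human, mouse or rat GPR52, plus naïve CHO cells, at 10,000 cells/well. Stimulated in cAMP assay buffer for 30 min at 37 °C. Intracellular cAMP read by AlphaScreen.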

**Q.** Which inhibition [1] does the source give for `Cc1cc(-n2nc(Cc3cc(F)cc(C(F)(F)F)c3)nc2C)ccc1C(N)=O` [TP-024] here?
**A.** The inhibition was 20%.

**Q.** And the inhibition [2]?
**A.** The inhibition was 4%.

**Q.** What about the inhibition [3] of the same compound?
**A.** The inhibition was 5%.

**Q.** And the Activity [4]?
**A.** Its Activity is “Active”.

**Q.** What about the inhibition [5] of the same compound?
**A.** The inhibition was -9%.

**Q.** What about the inhibition [6] of the same compound?
**A.** The inhibition was 4%.

**Q.** What about the inhibition [7] of the same compound?
**A.** The inhibition was 2%.

**Q.** What about the inhibition [8] of the same compound?
**A.** Its inhibition is 17%.

**Q.** What about the inhibition [9] of the same compound?
**A.** The inhibition was 3%.

**Q.** And the inhibition at 10 µM [10]?
**A.** The inhibition at 10 µM was 6%.

**Q.** What about the inhibition [11] of the same compound?
**A.** The inhibition was 3%.

**Q.** And the Activity [12]?
**A.** The Activity was “Active”.

**Q.** What about the inhibition [13] of the same compound?
**A.** Its inhibition is -4%.

**Q.** What about the inhibition [14] of the same compound?
**A.** Its inhibition is -1%.

**Q.** And the inhibition [15]?
**A.** Its inhibition is -2%.

**Q.** What about the inhibition [16] of the same compound?
**A.** Its inhibition is 28%.

**Q.** What about the inhibition [17] of the same compound?
**A.** Its inhibition is -1%.

**Q.** And the Activity [18]?
**A.** The Activity was “Active”.

**Q.** And the inhibition [19]?
**A.** Its inhibition is 7%.

**Q.** What about the Activity [20] of the same compound?
**A.** The Activity was “Active”.

**Q.** And the inhibition [21]?
**A.** The inhibition was 2%.

**Q.** And the Activity [22]?
**A.** The Activity was “Active”.

**Q.** And the inhibition [23]?
**A.** Its inhibition is 1%.

**Q.** And the Activity [24]?
**A.** Its Activity is “Active”.

**Q.** What about the inhibition [25] of the same compound?
**A.** The inhibition was 3%.

**Q.** And the minimal effective dose [26]?
**A.** The minimal effective dose was 10 mg/kg.

**Q.** What about the inhibition [27] of the same compound?
**A.** The inhibition was 7%.

**Q.** And the inhibition [28]?
**A.** The inhibition was -5%.

**Q.** And the inhibition [29]?
**A.** Its inhibition is 0%.

**Q.** What about the inhibition [30] of the same compound?
**A.** Its inhibition is -2%.

**Q.** What about the EC50 [31] of the same compound?
**A.** The EC50 was 93.3 nM.
